Source: ChEMBL document CHEMBL1153208, “Identification of a new class of small molecule C5a receptor antagonists” (Bioorg Med Chem Lett, 2010)

Legend:
[1] = target: T1, C5a anaphylatoxin chemotactic receptor 1 (Homo sapiens, UniProt P21730); assay: Antagonist activity at human C5a receptor expressed in CHO cells co-expressed with Galpha16 assessed as inhibition of anaphylatoxin C5a-induced intracellular calcium accumulation after 10 mins by FLIPR assay; type: functional, cell-based
T1 sequence (P21730 whole entry): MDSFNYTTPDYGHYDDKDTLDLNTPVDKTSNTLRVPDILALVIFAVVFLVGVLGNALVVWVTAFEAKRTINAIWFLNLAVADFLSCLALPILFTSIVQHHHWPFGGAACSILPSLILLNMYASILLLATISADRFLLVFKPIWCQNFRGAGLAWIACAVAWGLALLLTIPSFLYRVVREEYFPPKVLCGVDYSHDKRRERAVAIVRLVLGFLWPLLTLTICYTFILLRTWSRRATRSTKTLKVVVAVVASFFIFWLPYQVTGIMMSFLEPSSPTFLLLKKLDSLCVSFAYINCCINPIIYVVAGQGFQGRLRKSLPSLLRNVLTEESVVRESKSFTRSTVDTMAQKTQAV

[2] = target: T1, C5a anaphylatoxin chemotactic receptor 1; assay: Agonist activity at human C5a receptor expressed in CHO cells co-expressed with Galpha16 assessed as effect on anaphylatoxin C5a-induced intracellular calcium accumulation after 10 mins by FLIPR assay; type: functional, cell-based
[3] = target: T1, C5a anaphylatoxin chemotactic receptor 1; assay: Displacement of [125I]human anaphylatoxin C5a from human C5a receptor expressed in CHO cells co-expressed with Galpha16 after 1 hr; type: cell-based
Method in brief: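 Intact CHO-Gα16-C5aR cells plated at 50,000/well in growth medium with 10% FBS the day before. Medium replaced by HBSS + 20 mM HEPES + 0.1% BSA. Compound added for 10 min at rt, then 0.6 nM 125I-hC5a for 1 h at rt. Cells washed eight times with PBS + 1 mM CaCl2 + 0.1% BSA on a harvester.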

[4] = Inhibition of anaphylatoxin C5a-induced chemotaxis in human PMNC; type: functional
[5] = target: C-X-C chemokine receptor type 4 (Homo sapiens, UniProt P61073); assay: Inhibition of CXCR4 in human T cells; type: cell-based, T-cell
Blood = assay: Inhibition of anaphylatoxin C5a-induced PMNC shape changes in human whole blood treated 10 mins before anaphylatoxin C5a-induced challenge measured after 40 mins by FACS analysis; type: functional, tissue-based
Method in brief: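 Whole-blood assay. After stimulation, cells fixed with ice-cold 1% paraformaldehyde, then red cells lysed in ice-cold hypotonic buffer for 40 min on ice. Neutrophils gated by forward and side scatter on a flow cytometer. Shape change read as the rise in autofluorescence on the FL2-H channel.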

[6] = target: T1, C5a anaphylatoxin chemotactic receptor 1; assay: Antagonist activity at C5a receptor in human PMNC assessed as inhibition of anaphylatoxin C5a-induced intracellular calcium accumulation after 10 mins by FLIPR assay; type: functional, cell-based
Method in brief: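 Human neutrophils purified from whole blood on a Ficoll gradient, resuspended in Ca3 dye and plated at 50,000 cells/well in HBSS + 20 mM HEPES + 0.1% BSA. After 1 h at 37 °C, 5% CO2, compound added for 10 min, then 10 nM hC5a. Calcium response recorded on FLIPR.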

[7] = target: T2, C-X-C chemokine receptor type 3 (Homo sapiens, UniProt P49682); assay: Inhibition of CXCR3 in human T cells; type: cell-based, T-cell
T2 sequence (P49682 whole entry): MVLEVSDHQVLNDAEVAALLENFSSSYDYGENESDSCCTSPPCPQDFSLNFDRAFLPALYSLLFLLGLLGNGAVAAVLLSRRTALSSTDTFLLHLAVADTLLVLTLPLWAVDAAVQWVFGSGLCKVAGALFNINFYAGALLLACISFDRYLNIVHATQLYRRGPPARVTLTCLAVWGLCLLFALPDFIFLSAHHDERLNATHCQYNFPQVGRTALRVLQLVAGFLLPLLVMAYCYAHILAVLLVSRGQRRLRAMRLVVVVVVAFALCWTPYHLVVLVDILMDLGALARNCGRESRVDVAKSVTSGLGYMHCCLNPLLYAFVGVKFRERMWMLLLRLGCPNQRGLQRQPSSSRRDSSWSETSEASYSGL

P2Y purinoceptor 2 = P2Y purinoceptor 2 (Homo sapiens, UniProt P41231); assay: Inhibition of human P2Y2 receptor expressed in CHO cells; type: cell-based
Sequence of P2Y purinoceptor 2 (P41231 whole entry): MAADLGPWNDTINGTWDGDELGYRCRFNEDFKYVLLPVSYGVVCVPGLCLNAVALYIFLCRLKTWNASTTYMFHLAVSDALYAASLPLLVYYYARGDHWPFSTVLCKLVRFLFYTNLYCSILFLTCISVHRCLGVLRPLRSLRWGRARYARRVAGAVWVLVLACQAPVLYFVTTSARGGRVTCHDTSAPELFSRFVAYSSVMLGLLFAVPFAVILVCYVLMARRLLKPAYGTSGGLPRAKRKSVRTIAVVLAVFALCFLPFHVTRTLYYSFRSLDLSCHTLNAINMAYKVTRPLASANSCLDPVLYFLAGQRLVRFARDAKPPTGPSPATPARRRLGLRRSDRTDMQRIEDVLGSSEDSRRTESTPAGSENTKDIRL

Sequence of C-X-C chemokine receptor type 4 (P61073 whole entry): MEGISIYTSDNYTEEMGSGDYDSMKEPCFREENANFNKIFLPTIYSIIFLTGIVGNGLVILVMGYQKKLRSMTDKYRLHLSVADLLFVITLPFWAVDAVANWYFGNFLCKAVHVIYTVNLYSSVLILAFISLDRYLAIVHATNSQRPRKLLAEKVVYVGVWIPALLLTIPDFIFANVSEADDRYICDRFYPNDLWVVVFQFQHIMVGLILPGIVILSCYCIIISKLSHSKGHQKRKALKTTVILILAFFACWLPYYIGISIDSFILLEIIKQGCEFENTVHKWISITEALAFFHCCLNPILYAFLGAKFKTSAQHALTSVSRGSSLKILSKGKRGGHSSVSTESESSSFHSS

SMILES: CN(c1ccccc1N(C)S(=O)(=O)c1ccccc1)S(=O)(=O)c1ccccc1
- IC50 [1]: > 60 µM
- EC50 [2]: > 60 µM
- IC50 [3]: > 60 µM

SMILES: Cc1ccc(S(=O)(=O)N(C)c2ccc(Cl)cc2C(=O)c2ccccc2)cc1
- IC50 [1]: > 60 µM
- EC50 [2]: > 60 µM
- IC50 [3]: 8.7 µM

SMILES: Cc1ccc(S(=O)(=O)N(C)c2ccccc2N(C)S(=O)(=O)c2ccc(C)cc2)cc1
- IC50 [4]: 5.7 µM
- IC50 [5]: > 60 µM
- IC50 (Blood): 27 µM
- IC50 [6]: 0.0067 µM
- IC50 [1]: 0.2 µM
- EC50 [2]: > 60 µM
- IC50 [3]: 0.2 µM
- IC50 [7]: > 60 µM
- IC50 (P2Y purinoceptor 2): > 60 µM

SMILES: Cc1ccc(S(=O)(=O)N(C)c2ccc(Br)cc2C(=O)c2ccccc2)cc1
- IC50 [1]: > 60 µM
- EC50 [2]: > 60 µM
- IC50 [3]: 14.6 µM

SMILES: Cc1ccc(S(=O)(=O)N2CCN(S(=O)(=O)c3ccc(C)cc3)CC2)cc1
- IC50 [6]: > 60 µM
- IC50 [1]: > 60 µM

SMILES: Cc1ccc(S(=O)(=O)N2Cc3ccccc3CN(S(=O)(=O)c3ccc(C)cc3)c3ccccc32)cc1
- IC50 [1]: > 60 µM
- EC50 [2]: > 60 µM
- IC50 [3]: > 60 µM

SMILES: Cc1ccc(S(=O)(=O)N(C)c2ccccc2C(=O)N2CCc3ccccc32)cc1
- IC50 [1]: 38.3 µM
- EC50 [2]: > 60 µM
- IC50 [3]: 44.5 µM

SMILES: C=CCN(c1ccccc1N(CC=C)S(=O)(=O)c1ccc(C)cc1)S(=O)(=O)c1ccc(C)cc1
- IC50 [4]: 2.5 µM
- IC50 [5]: > 60 µM
- IC50 [6]: 0.059 µM
- IC50 [1]: 0.3 µM
- EC50 [2]: > 60 µM
- IC50 [3]: 0.3 µM
- IC50 [7]: > 60 µM
- IC50 (P2Y purinoceptor 2): > 60 µM

SMILES: Cc1ccc(S(=O)(=O)N(C)c2ccccc2C(=O)c2ccsc2)cc1
- IC50 [4]: > 60 µM
- IC50 [5]: > 60 µM
- IC50 (Blood): > 60 µM
- IC50 [6]: 0.4 µM
- IC50 [1]: 0.6 µM
- EC50 [2]: > 60 µM
- IC50 [3]: 1.7 µM
- IC50 [7]: > 60 µM
- IC50 (P2Y purinoceptor 2): > 60 µM

SMILES: Cc1ccc(S(=O)(=O)N2CCN(S(=O)(=O)c3ccc(C)cc3)c3ccccc32)cc1
- IC50 [1]: > 60 µM
- EC50 [2]: > 60 µM
- IC50 [3]: > 60 µM

SMILES: Cc1ccc(S(=O)(=O)N(CCCN(c2ccccc2)S(=O)(=O)c2ccc(C)cc2)c2ccccc2)cc1
- IC50 [6]: > 60 µM
- IC50 [1]: > 60 µM

SMILES: CC(=O)c1ccccc1N(C)S(=O)(=O)c1ccc(C)cc1
- IC50 [1]: > 60 µM
- EC50 [2]: > 60 µM
- IC50 [3]: > 60 µM
